{
  "source": "ChEMBL document CHEMBL4376899",
  "about": "“Structure-Based Stabilization of Non-native Protein-Protein Interactions of Coronavirus Nucleocapsid Proteins in Antiviral Drug Design” (J Med Chem, 2020)",
  "key": {"[1]": {"assay": "Cytotoxicity in African green monkey Vero E6 cells incubated for 48 hrs by neutral red uptake assay", "type": "cell-based, Vero C1008", "conditions": "chlorocebus sabaeus"}, "[2]": {"system": "Middle East respiratory syndrome-related coronavirus", "assay": "Antiviral activity against MERS-CoV infected in African green monkey Vero E6 cells incubated for 48 hrs by neutral red uptake assay", "type": "functional, organism-based", "conditions": "Vero C1008, 48 h"}, "[3]": {"system": "Middle East respiratory syndrome-related coronavirus", "assay": "Binding affinity to N-terminal domain of MERS-CoV nucleocapsid protein assessed as interaction with W43 pocket at 10 uM incubated for 1 hr by fluorescence spectral analysis", "summary_of_the_method": "(§1)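 1 μM N protein was incubated with 10 μM compound or buffer at 4 °C for 1 h in 50 mM Tris-HCl (pH 8.3), 150 mM NaCl. Tryptophan fluorescence was excited at 280 nm and emission scanned over 300–400 nm.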"}, "Vero C1008 [4]": {"system": "Vero C1008", "assay": "Inhibition of nucleocapsid protein expression in HCoV EMC/2012 infected in African green monkey Vero E6 cells at 100 uM by immunofluorescence microscopy", "type": "functional", "conditions": "Human betacoronavirus 2c EMC/2012"}, "Vero C1008 [5]": {"system": "Vero C1008", "assay": "Antiviral activity against HCoV EMC/2012 infected in African green monkey Vero E6 cells assessed as reduction in viral replication at 100 uM incubated for 48 hrs by RT-qPCR analysis", "type": "functional", "conditions": "Human betacoronavirus 2c EMC/2012"}, "[6]": {"system": "Middle East respiratory syndrome-related coronavirus", "assay": "Binding affinity to N-terminal domain of MERS-CoV nucleocapsid protein assessed as maximum dimension at 440 uM by SAXS analysis (reference value: 207 angstrom)"}, "[7]": {"system": "Middle East respiratory syndrome-related coronavirus", "assay": "Binding affinity to N-terminal domain of MERS-CoV nucleocapsid protein assessed as denaturation melting temperature at 10 uM incubated for 1 hr by fluorescent thermal stability assay (reference value: 42 degC)"}, "Vero C1008 [8]": {"system": "Vero C1008", "assay": "Induction of intracellular nucleocapsid protein aggregation in HCoV EMC/2012 infected in African green monkey Vero E6 cells at 50 uM by immunofluorescence microscopy", "type": "cell-based", "conditions": "Human betacoronavirus 2c EMC/2012"}, "[9]": {"assay": "Antiviral activity against HCoV EMC/2012 infected in African green monkey Vero E6 cells assessed as reduction in viral replication at 50 uM incubated for 48 hrs by RT-qPCR analysis", "type": "functional, Human betacoronavirus 2c EMC/2012, Vero C1008", "set-up": "scale not given: the % may be the effect or the level left"}, "[10]": {"assay": "Therapeutic index, ratio of CC50 for cytotoxicity in African green monkey VeroE6 cells incubated for 48 hrs by neutral red uptake assay to EC50 for antiviral activity against MERS-CoV infected in African green monkey Vero E6 cells incubated for 48 hrs by neutral red uptake assay", "type": "toxicity, cell-based, Vero C1008", "conditions": "read-out: Ratio CC50/EC50"}, "[11]": {"system": "Middle East respiratory syndrome-related coronavirus", "assay": "Binding affinity to N-terminal domain of MERS-CoV nucleocapsid protein assessed as radius of gyration at 440 uM by SAXS analysis (reference value: 58 angstrom)"}, "Vero C1008 [12]": {"system": "Vero C1008", "assay": "Antiviral activity against HCoV EMC/2012 infected in African green monkey Vero E6 cells assessed as reduction in viral titer at 50 uM incubated for 48 hrs by crystal violet staining based viral plaque assay", "type": "functional", "conditions": "Human betacoronavirus 2c EMC/2012"}, "Vero C1008 [13]": {"system": "Vero C1008", "assay": "Antiviral activity against HCoV EMC/2012 infected in African green monkey Vero E6 cells assessed as reduction in viral titer at 100 uM incubated for 48 hrs by crystal violet staining based viral plaque assay", "type": "functional", "conditions": "Human betacoronavirus 2c EMC/2012"}, "[14]": {"system": "Middle East respiratory syndrome-related coronavirus", "assay": "Binding affinity to N-terminal domain of MERS-CoV nucleocapsid protein assessed as induction of blue shift in fluorescence spectrum at 10 uM incubated for 1 hr by fluorescence spectral analysis", "summary_of_the_method": "as §1"}},
  "note": "Calls of active or inactive are those of the source. The rule behind the calls is not given here.",
  "data": [
    {"smiles": "O=C(OCc1ccccc1)N1c2ccccc2CC1CO", "note": "(stereo not given)", "values": [
      {"measurement": "CC50 at 48 h", "setting": "[1]", "value": 460, "unit": "µM"},
      {"measurement": "EC50", "setting": "[2]", "value": "> 100", "unit": "µM"},
      {"measurement": "Activity", "setting": "[3]", "value": "Active"}
    ]},
    {"smiles": "CN(C)Cc1c[nH]c2ccc(OCc3ccccc3)cc12", "values": [
      {"measurement": "inhibition", "setting": "Vero C1008 [4]", "value": "Active"},
      {"measurement": "Activity", "setting": "Vero C1008 [5]", "value": "Active"},
      {"measurement": "Activity", "setting": "[6]", "value": 230, "unit": "Angstrom"},
      {"measurement": "CC50 at 48 h", "setting": "[1]", "value": 805, "unit": "µM"},
      {"measurement": "EC50", "setting": "[2]", "value": 32.1, "unit": "µM"},
      {"measurement": "Tm", "setting": "[7]", "value": 45, "unit": "°C"},
      {"measurement": "Activity", "setting": "Vero C1008 [8]", "value": "Active"},
      {"measurement": "Activity", "setting": "[9]", "value": 40, "unit": "%"},
      {"measurement": "selectivity ratio at 48 h", "setting": "[10]", "value": 25.1},
      {"measurement": "Activity", "setting": "[11]", "value": 65, "unit": "Angstrom"},
      {"measurement": "Activity", "setting": "Vero C1008 [12]", "value": "Active"},
      {"measurement": "Activity", "setting": "Vero C1008 [13]", "value": "Active"},
      {"measurement": "Activity", "setting": "[3]", "value": "Active"},
      {"measurement": "Activity", "setting": "[14]", "value": "Active"}
    ]},
    {"smiles": "CCc1cccc2c3c([nH]c12)C(CC)(CC(=O)O)OCC3", "note": "(stereo not given) [ETODOLAC]", "values": [
      {"measurement": "CC50 at 48 h", "setting": "[1]", "value": 570, "unit": "µM"},
      {"measurement": "EC50", "setting": "[2]", "value": "> 100", "unit": "µM"},
      {"measurement": "Activity", "setting": "[3]", "value": "Active"}
    ]}
  ]
}
